Experimental data: ChEMBL document CHEMBL4396889, “From Inhibition to Degradation: Targeting the Antiapoptotic Protein Myeloid Cell Leukemia 1 (MCL1)” (J Med Chem, 2019)
Calls of active or inactive are those of the source. No cut-off for these calls is given here.

How the values were obtained:
[1] = biological target: T1, Protein cereblon/Induced myeloid leukemia cell differentiation protein Mcl-1 (Homo sapiens) (UniProt Q07820+Q96SW2); experiment: Protac activity at Cereblon/MCL1 in human OPM2 cells at 500 nM after 3 hrs in presence of proteasome inhibitor bortezomib by immunoblot analysis; assay type: cell-based
T1 sequence (Q07820 whole entry, looked up): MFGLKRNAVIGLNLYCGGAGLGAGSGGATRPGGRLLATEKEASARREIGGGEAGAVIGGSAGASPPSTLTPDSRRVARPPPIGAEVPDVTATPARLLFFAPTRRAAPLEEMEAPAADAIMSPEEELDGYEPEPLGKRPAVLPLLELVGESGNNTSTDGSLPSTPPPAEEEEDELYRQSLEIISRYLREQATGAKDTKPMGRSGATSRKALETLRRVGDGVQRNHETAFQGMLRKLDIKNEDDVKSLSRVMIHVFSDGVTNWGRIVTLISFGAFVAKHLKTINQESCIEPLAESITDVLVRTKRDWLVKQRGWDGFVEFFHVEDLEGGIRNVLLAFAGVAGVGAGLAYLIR
T1 sequence (Q96SW2 whole entry, looked up): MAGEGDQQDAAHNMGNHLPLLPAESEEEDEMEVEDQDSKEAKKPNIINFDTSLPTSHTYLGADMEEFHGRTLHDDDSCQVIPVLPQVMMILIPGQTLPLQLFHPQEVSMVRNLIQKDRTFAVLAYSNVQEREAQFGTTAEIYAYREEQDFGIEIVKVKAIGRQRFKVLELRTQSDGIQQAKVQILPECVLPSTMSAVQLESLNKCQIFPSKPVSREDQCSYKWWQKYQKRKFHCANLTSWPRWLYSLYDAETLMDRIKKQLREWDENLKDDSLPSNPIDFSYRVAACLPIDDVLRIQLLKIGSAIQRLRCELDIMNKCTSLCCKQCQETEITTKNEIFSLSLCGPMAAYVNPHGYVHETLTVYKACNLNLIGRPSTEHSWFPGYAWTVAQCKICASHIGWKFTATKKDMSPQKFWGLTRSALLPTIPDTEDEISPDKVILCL
Method in brief: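 OPM2 cells were treated for 3 h with DMSO, degrader and/or the proteasome inhibitor bortezomib, then immunoblotted for MCL1.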

OPM-2 [2] = experiment: Induction of apoptosis in wild type human OPM2 cells assessed as cleaved caspase-3 at 500 nM after 24 hrs in presence of 1% FBS by immunoblot analysis (reference value: 80%); assay type: functional
[3] = biological target: T2, Induced myeloid leukemia cell differentiation protein Mcl-1 (Homo sapiens, UniProt Q07820); experiment: Induction of MCL1 short isoform degradation in CRBN-/- human OPM2 cells assessed as protein abundance at 500 nM after 48 hrs by immunoblot analysis relative to control; assay type: cell-based
T2 sequence (Q07820 whole entry, canonical isoform): as the sequence (Q07820 whole entry, looked up) above
Method in brief: (§1)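 OPM2 multiple myeloma cells, wild type or CRBN-knockout, were treated for 48 h with degrader or DMSO vehicle. MCL1 long and short isoforms were detected by immunoblot and levels compared with DMSO controls.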

[4] = biological target: T1, Protein cereblon/Induced myeloid leukemia cell differentiation protein Mcl-1 (Homo sapiens); experiment: Protac activity at Cereblon/MCL1 long isoform in human MM1S cells assessed as MCL1 long isoform level at 300 nM pre-incubated for 72 hrs followed by cycloheximide addition and measured after 120 mins by immunoblot analysis (reference value: 55%); assay type: cell-based
Method in brief: (§2)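 Cycloheximide chase: cells were treated for 72 h with DMSO or degrader, with cycloheximide added for the final 30, 60 or 120 min. OPM2 and MM1.S cells were used, and wild-type OPM2 was compared with OPM2 CRBN-/- at 60 and 120 min. MCL1 was detected by immunoblot.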

[5] = biological target: T1, Protein cereblon/Induced myeloid leukemia cell differentiation protein Mcl-1 (Homo sapiens); experiment: Protac activity at Cereblon/MCL1 short isoform in human OPM2 cells assessed as MCL1 short isoform level at 300 nM pre-incubated for 72 hrs followed by cycloheximide addition and measured after 120 mins by immunoblot analysis (reference value: 14%); assay type: cell-based
Method in brief: (§3)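 OPM2 or MM1.S cells were treated for 72 h with compound or DMSO. Cycloheximide was added for the final 30, 60 or 120 min. MCL1 was read by immunoblot and compared with DMSO-treated cells as a normal-turnover reference.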

[6] = biological target: T1, Protein cereblon/Induced myeloid leukemia cell differentiation protein Mcl-1 (Homo sapiens); experiment: Protac activity at Cereblon/MCL1 long isoform in human OPM2 cells assessed as MCL1 long isoform abundance at 100 nM after 24 hrs by immunoblot analysis relative to control; assay type: cell-based
OPM-2 [7] = experiment: Induction of apoptosis in wild type human OPM2 cells assessed as cleaved caspase-3 at 50 nM after 24 hrs in presence of 1% FBS by immunoblot analysis (reference value: 95%); assay type: functional
[8] = biological target: T1, Protein cereblon/Induced myeloid leukemia cell differentiation protein Mcl-1 (Homo sapiens); experiment: Protac activity at Cereblon/MCL1 short isoform in wild type human OPM2 cells assessed as MCL1 short isoform abundance at 250 nM after 48 hrs by immunoblot analysis relative to control; assay type: cell-based
Method in brief: (§4)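 OPM2 wild-type cells, run alongside the CRBN-/- line, were treated for 48 h with compound or DMSO. The MCL1 long and short isoforms were then measured by immunoblot against the DMSO control.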

[9] = biological target: T1, Protein cereblon/Induced myeloid leukemia cell differentiation protein Mcl-1 (Homo sapiens); experiment: Protac activity at Cereblon/MCL1 long isoform in wild type human OPM2 cells assessed as MCL1 long isoform level at 300 nM pre-incubated for 72 hrs followed by cycloheximide addition and measured after 60 mins by immunoblot analysis (reference value: 84%); assay type: cell-based; method in brief: as §2
[10] = biological target: T1, Protein cereblon/Induced myeloid leukemia cell differentiation protein Mcl-1 (Homo sapiens); experiment: Protac activity at Cereblon/MCL1 in human OPM2 cells assessed as protein abundance at 100 nM after 48 hrs by immunoblot analysis relative to control; assay type: cell-based; method in brief: as §1
[11] = biological target: T1, Protein cereblon/Induced myeloid leukemia cell differentiation protein Mcl-1 (Homo sapiens); experiment: Protac activity at Cereblon/MCL1 short isoform in human MM1S cells assessed as MCL1 short isoform level at 300 nM pre-incubated for 72 hrs followed by cycloheximide addition and measured after 30 mins by immunoblot analysis (reference value: 100%); assay type: cell-based; method in brief: as §2
[12] = biological target: T2, Induced myeloid leukemia cell differentiation protein Mcl-1; experiment: Binding affinity to His-tagged biotinylated human MCL1 by surface plasmon resonance method
[13] = biological target: T1, Protein cereblon/Induced myeloid leukemia cell differentiation protein Mcl-1 (Homo sapiens); experiment: Protac activity at Cereblon/MCL1 short isoform in wild type human OPM2 cells assessed as MCL1 short isoform abundance at 50 nM after 48 hrs by immunoblot analysis relative to control; assay type: cell-based; method in brief: as §4
[14] = biological target: T1, Protein cereblon/Induced myeloid leukemia cell differentiation protein Mcl-1 (Homo sapiens); experiment: Protac activity at Cereblon/MCL1 in human OPM2 cells assessed as protein abundance at 250 nM after 48 hrs by immunoblot analysis relative to control; assay type: cell-based; method in brief: as §1
[15] = biological target: T2, Induced myeloid leukemia cell differentiation protein Mcl-1; experiment: Induction of MCL1 short isoform degradation in CRBN-/- human OPM2 cells assessed as protein abundance at 250 nM after 48 hrs by immunoblot analysis relative to control; assay type: cell-based; method in brief: as §1
[16] = biological target: T1, Protein cereblon/Induced myeloid leukemia cell differentiation protein Mcl-1 (Homo sapiens); experiment: Protac activity at Cereblon/MCL1 long isoform in human OPM2 cells assessed as MCL1 long isoform level at 300 nM pre-incubated for 72 hrs followed by cycloheximide addition and measured after 60 mins by immunoblot analysis (reference value: 84%); assay type: cell-based; method in brief: as §2
OPM-2 [17] = experiment: Cytotoxicity against CRBN-/- human OPM2 cells assessed as reduction in cell viability at 50 to 10000 nM after 48 hrs by CellTiter-96 Cell Viability Assay; assay type: cell-based; details: opm-2, 48 h, 10 µM
[18] = biological target: T1, Protein cereblon/Induced myeloid leukemia cell differentiation protein Mcl-1 (Homo sapiens); experiment: Protac activity at Cereblon/MCL1 short isoform in human OPM2 cells assessed as MCL1 short isoform abundance at 250 nM after 24 hrs by immunoblot analysis relative to control; assay type: cell-based
OPM-2 [19] = experiment: Induction of apoptosis in wild type human OPM2 cells assessed as cleaved caspase-3 at 250 nM after 24 hrs in presence of 1% FBS by immunoblot analysis (reference value: 92%); assay type: functional
[20] = biological target: T1, Protein cereblon/Induced myeloid leukemia cell differentiation protein Mcl-1 (Homo sapiens); experiment: Protac activity at Cereblon/MCL1 short isoform in human MM1S cells assessed as MCL1 short isoform level at 300 nM pre-incubated for 72 hrs followed by cycloheximide addition and measured after 60 mins by immunoblot analysis (reference value: 98%); assay type: cell-based; method in brief: as §3
[21] = biological target: T2, Induced myeloid leukemia cell differentiation protein Mcl-1; experiment: Induction of MCL1 short isoform degradation in CRBN-/- human OPM2 cells assessed as protein abundance at 300 nM pre-incubated for 72 hrs followed by cycloheximide addition and measured after 60 mins by immunoblot analysis (reference value: 57%); assay type: cell-based; method in brief: as §2
[22] = biological target: T1, Protein cereblon/Induced myeloid leukemia cell differentiation protein Mcl-1 (Homo sapiens); experiment: Protac activity at N-terminal His-tagged human MCL1 expressed in Escherichia coli/Cereblon in human OPM2 cell lysate assessed as ternary complex formation at 500 nM incubated for 4 hrs followed by cell lysate addition after overnight incubation by SDS-PAGE/immunoblot analysis
[23] = biological target: T1, Protein cereblon/Induced myeloid leukemia cell differentiation protein Mcl-1 (Homo sapiens); experiment: Protac activity at Cereblon/MCL1 short isoform in human OPM2 cells assessed as MCL1 short isoform abundance at 100 nM after 24 hrs by immunoblot analysis relative to control; assay type: cell-based
[24] = biological target: T1, Protein cereblon/Induced myeloid leukemia cell differentiation protein Mcl-1 (Homo sapiens); experiment: Protac activity at Cereblon/MCL1 in human OPM2 cells assessed as protein abundance at 1 uM after 48 hrs by immunoblot analysis relative to control; assay type: cell-based; method in brief: as §1
[25] = biological target: T1, Protein cereblon/Induced myeloid leukemia cell differentiation protein Mcl-1 (Homo sapiens); experiment: Protac activity at Cereblon/MCL1 short isoform in human OPM2 cells assessed as MCL1 short isoform abundance at 50 nM after 24 hrs by immunoblot analysis relative to control; assay type: cell-based
[26] = biological target: T1, Protein cereblon/Induced myeloid leukemia cell differentiation protein Mcl-1 (Homo sapiens); experiment: Protac activity at Cereblon/MCL1 long isoform in human OPM2 cells assessed as MCL1 long isoform level at 300 nM pre-incubated for 72 hrs followed by cycloheximide addition and measured after 30 mins by immunoblot analysis (reference value: 98%); assay type: cell-based; method in brief: as §2
[27] = biological target: T2, Induced myeloid leukemia cell differentiation protein Mcl-1; experiment: Induction of MCL1 long isoform degradation in CRBN-/- human OPM2 cells assessed as protein abundance at 500 nM after 48 hrs by immunoblot analysis relative to control; assay type: cell-based; method in brief: as §1

Cc1nn(C)c(COc2ccc(N3CCN(S(=O)(=O)N(C)C)CC3)cc2)c1-c1cccc2c(CCCOc3cccc4ccccc34)c(C(=O)O)n(CCN3CCN(C(=O)COc4cccc5c4C(=O)N(C4CCC(=O)NC4=O)C5=O)CC3)c12 (configuration not stated)
Activity [1]: inactive
Activity (OPM-2 [2]): 326%
Activity [3]: 100%
Activity [4]: 40%
Activity [5]: 2%
Activity [6]: 77%
Activity (OPM-2 [7]): 85%
Activity [8]: 47%
Activity [9]: 66%
Activity [10]: 63%
Activity [11]: 74%
Kd [12]: 30 nM
Activity [13]: 79%
Activity [14]: 63%
Activity [15]: 97%
Activity [16]: 58%
Activity (OPM-2 [17]): Toxic
Activity [18]: 49%
Activity (OPM-2 [19]): 197%
Activity [20]: 31%
Activity [21]: 64%
Activity [22]: Active
Activity [23]: 59%
Activity [24]: 110%
Activity [25]: 96%
Activity [26]: 88%
Activity [27]: 100%
